ChEMBL document CHEMBL1152658, “Antioxidant activity of benzoxazolinonic and benzothiazolinonic derivatives in the LDL oxidation model” (2009)
The source made the active and inactive calls. No cut-off for these calls is given here.

Experiments:
BAEC [1] = assay: Cytoprotective activity against LDL-induced cytotoxicity in BAEC assessed as decrease in LDH release at 10 uM treated for 24 hrs before LDL challenge measured after 16 hrs by spectrometry; assay type: functional; details: Bos taurus
How it was run: (§1)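 BAECs (primary, bovine aorta) in DMEM with 10% newborn calf serum, glutamine, penicillin. Pretreated 24 h with drug in methanol (final 10 µM), then 16 h at 37 °C with drug plus native LDL or mO-LDL at 100 µg/mL (mO-LDL from LDL incubated at 30 °C without oxidant). Medium LDH read spectrometrically by NAD reduction, expressed as % of total LDH released by 0.1% Triton X-100; mean (SD) of two incubations in triplicate.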

BAEC [2] = assay: Cytoprotective activity against minimally oxidized LDL-induced cytotoxicity in BAEC assessed as decrease in number of detached and shrunk cells at 10 uM treated for 24 hrs before mO-LDL challenge measured after 16 hrs by spectrometry; assay type: functional, cell-based; details: Bos taurus
How it was run: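 BAECs pretreated 24 h with drug (final 10 µM in methanol), then exposed 16 h at 37 °C to mO-LDL (100 µg protein/mL, air-oxidized LDL) with drug. Cells examined for morphology: contraction, cytoplasmic ramification, rounding and detachment from wells.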

[3] = Cytoprotective activity against minimally oxidized LDL-induced cytotoxicity in BAEC assessed as cell vitality at 10 uM treated for 24 hrs before mO-LDL challenge measured after 16 hrs by MTT assay; assay type: functional, Bos taurus
How it was run: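 Primary bovine aortic endothelial cells grown in DMEM with 10% newborn calf serum, glutamine and penicillin. Pretreated 24 h with drug in methanol, then 16 h at 37 °C with air-oxidized LDL (100 µg protein/mL, made by incubating LDL at 30 °C without CuSO4 or AAPH) plus drug (final 10 µM). MTT (5 mg solution in PBS) added for 5 h. Formazan dissolved in dimethylformamide, A590 read, expressed as % of control wells.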

[4] = Cytoprotective activity against minimally oxidized LDL-induced cytotoxicity in BAEC assessed as LDH release at 10 uM treated for 24 hrs before mO-LDL challenge measured after 16 hrs by spectrometry; assay type: functional, Bos taurus; how it was run: as §1
[5] = Inhibition of CuSO4-induced human LDL oxidation assessed as length of lag phase of conjugated diene formation measured every 10 mins for 8 hrs by spectrophotometry; assay type: functional
How it was run: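 Human LDL (NaBr density ultracentrifugation, 1.019–1.063 g/mL) oxidized with 16.6 µM CuSO4 at 30 °C. Diene conjugation followed at 234 nm every 10 min for 8 h. Lag-phase length taken from the kinetic curves.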

[6] = Inhibition of CuSO4-induced human LDL oxidation assessed as ratio of length of lag phase of conjugated diene formation in presence of compound to untreated control at 100 uM measured every 10 mins for 8 hrs by spectrophotometry; assay type: functional
How it was run: (§2)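 Human LDL taken from fasting normolipidemic volunteers by sequential NaBr density ultracentrifugation (1.019–1.063 g/mL), protein measured by Peterson method. Oxidation started with 16.6 µM CuSO4 or 2 mM AAPH, compound at 1–100 µM. Conjugated dienes read at 234 nm every 10 min for 8 h at 30 °C. R = lag phase with compound / lag phase without compound.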

[7] = Inhibition of CuSO4-induced human LDL oxidation assessed as ratio of length of lag phase of conjugated diene formation in presence of compound to untreated control at 10 uM measured every 10 mins for 8 hrs by spectrophotometry; assay type: functional; how it was run: as §2
[8] = Inhibition of CuSO4-induced human LDL oxidation assessed as ratio of length of lag phase of conjugated diene formation in presence of compound to untreated control at 5 uM measured every 10 mins for 8 hrs by spectrophotometry; assay type: functional; how it was run: as §2
[9] = Inhibition of AAPH-induced human LDL oxidation assessed as ratio of length of lag phase of conjugated diene formation in presence of compound to untreated control at 5 uM measured every 10 mins for 8 hrs by spectrophotometry; assay type: functional; how it was run: as §2

SMILES | Activity (BAEC [1]) | Activity (BAEC [2]) | Activity [3] | Activity [4] | Activity [5] | Ratio [6] | Ratio [7] | Ratio [8] | Ratio [9]
CCCN1CCc2cc(O)c(NC)cc2C1c1cccc(O)c1 (stereo not given) | inactive | Active | 90% | 14.1% |  |  |  |  | 
COc1ccc2[nH]cc(CCNC(C)=O)c2c1 [MELATONIN] | inactive | Active | 90% |  | Dose-dependent effect | 1.5 |  |  | 
CCCN1CCc2c([nH]c3ccc(CC)cc23)C1c1cccc(OC)c1.Cl (stereo not given) | inactive | Active | 90% | 15.32% | Dose-dependent effect | > 5 | > 5 | 1.6 | 1.5
COc1cccc(C2=NCCc3cc4oc(=O)n(C)c4cc32)c1 | inactive | Active | 90% |  | Dose-dependent effect | > 5 | 1.8 | 1 | 
COc1cccc(C2NCCc3cc4sc(=O)n(C)c4cc32)c1 (stereo not given) | inactive | Active | 90% | 14.5% | Dose-dependent effect | > 5 | > 5 | 2.1 | 2
COc1ccc2[nH]c(=O)oc2c1 [COIXOL] | inactive |  | 90% |  | Dose-dependent effect | 1.5 |  |  | 
CCCN1CCc2cc3sc(=O)n(C)c3cc2C1c1cccc(OC)c1 (stereo not given) | inactive | Active | 90% | 14.6% | Dose-dependent effect | > 5 | > 5 | 2.1 | 1.9
CCCCCCCCCN1CCc2cc3oc(=O)n(C)c3cc2C1c1cccc(OC)c1 (stereo not given) | inactive | Active | 90% |  | Dose-dependent effect | > 5 | 3.8 | 1.7 | 
CCCN1CCc2cc(O)c(NC)cc2C1c1cccc(OC)c1 (stereo not given) | inactive | Active | 90% | 13.2% | Dose-dependent effect | > 5 | > 5 | 3.2 | 3.3
CCCN1CCc2cc3oc(=O)n(C)c3cc2C1c1cccc(O)c1 (stereo not given) | inactive | Active | 90% | 13.5% | Dose-dependent effect | > 5 | > 5 | 2.5 | 2.4
CCCN1CCc2cc3oc(=O)n(C)c3cc2C1c1cccc(OC)c1 (stereo not given) | inactive | Active | 90% |  | Dose-dependent effect | > 5 | 3.3 | 1.5 | 
COc1cccc(C2NCCc3cc4oc(=O)n(C)c4cc32)c1 (stereo not given) | inactive | Active | 90% |  | Dose-dependent effect | > 5 | 1.8 | 1 | 
COc1cccc(C2=NCCc3cc4sc(=O)n(C)c4cc32)c1 | inactive | Active | 90% | 14.12% | Dose-dependent effect | > 5 | > 5 | 2.5 | 2.5
